Key:
Mus musculus [1] = assay: […] anticancer activity against B6D2F-1 mice bearing Lewis Lung Carcinoma measured by the Average tumor vol after day 10 at an intraperitoneal dose of 6(mg/kg).; type: functional
Outline: (§1)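 Male B6D2F1 mice (8 weeks old, 20–25 g) received 4×10^6 Lewis lung carcinoma cells sc on day -2. Dosing was ip, QDx5, starting on day 1. Groups were 4 control mice and 3 mice per dose. Tumor size and average body-weight change were evaluated on days 7, 10 and 14. Tumor volume is expressed as the treated/control ratio.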

Mus musculus [2] = assay: […] anticancer activity against B6D2F-1 mice bearing Lewis Lung Carcinoma measured by the Average tumor vol after day 10 at an intraperitoneal dose of 3(mg/kg).; type: functional; outline: as §1
Mus musculus [3] = assay: […] anticancer activity against B6D2F-1 mice bearing Sarcoma 180 measured by the average weight change(g) after day 10 at an intraperitoneal dose of 3(mg/kg).; type: functional
Outline: (§2)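 Male B6D2F1 mice (8 weeks old, 20–25 g) were inoculated sc with 3×10^6 Sarcoma 180 cells on day 0. Dosing was ip, QDx5, starting on day 1. Groups were 4 control mice and 2 mice per dose. Average body weight change (g) and treated/control tumor volume were evaluated on days 7, 10 and 14.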

Mus musculus [4] = assay: […] anticancer activity against B6D2F-1 mice bearing Sarcoma 180 measured by the average weight change(g) after day 14 at an intraperitoneal dose of 3(mg/kg).
Mus musculus [5] = assay: […] anticancer activity against 5 B6D2F-1 mice bearing P388 leukemia measured by the toxicity death at an intravenous dose of 10(mg/kg)..; type: organism-based; settings: in vivo
Outline: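 Male B6D2F1 mice, 8 weeks old, 20–25 g. P388/0 ascites cells (0.2 mL, ascites:saline 1.10) were implanted iv on day 0, and the tumor grew in the liver. Drug was given iv by tail vein on days 1, 3, 5, 7 and 9 (Q2Dx5), with 4–5 mice per group. Survival time was scored as 8 a.m. (0.0), 1 p.m. (0.25) or 5 p.m. (0.5) deaths. %ILS was averaged against untreated controls, and toxic deaths were counted.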

Mus musculus [6] = assay: […] anticancer activity against B6D2F-1 mice bearing Lewis Lung Carcinoma measured by the average weight change(g) after day 14 at an intraperitoneal dose of 3(mg/kg).; type: functional; outline: as §1
Mus musculus [7] = assay: […] anticancer activity against B6D2F-1 mice bearing P388 leukemia measured by the Average tumor vol after day 11 at an intravenous dose of 7(mg/kg).; type: functional
Mus musculus [8] = assay: […] anticancer activity against B6D2F-1 mice bearing Sarcoma 180 measured by the average weight change(g) after day 10 at an intraperitoneal dose of 7(mg/kg).; type: functional; outline: as §2
Mus musculus [9] = assay: […] anticancer activity against B6D2F-1 mice bearing Sarcoma 180 measured by the average weight change(g) after day 7 at an intraperitoneal dose of 7(mg/kg).; type: functional; outline: as §2
Mus musculus [10] = assay: […] anticancer activity against B6D2F-1 mice bearing Lewis Lung Carcinoma measured by the average weight change(g) after day 10 at an intraperitoneal dose of 3(mg/kg).; type: functional; outline: as §1
Mus musculus [11] = assay: […] anticancer activity against B6D2F-1 mice bearing Lewis Lung Carcinoma measured by the average weight change(g) after day 7 at an intraperitoneal dose of 3(mg/kg).; type: functional; outline: as §1
Mus musculus [12] = assay: […] anticancer activity against B6D2F-1 mice bearing Sarcoma 180 measured by the Average tumor vol after day 7 at an intravenous dose of 3(mg/kg).
Mus musculus [13] = assay: […] anticancer activity against B6D2F-1 mice bearing Sarcoma 180 measured by the Average tumor vol after day 7 at an intravenous dose of 7(mg/kg).
Mus musculus [14] = assay: […] anticancer activity against B6D2F-1 mice bearing Sarcoma 180 measured by the Average tumor vol after day 14 at an intravenous dose of 5(mg/kg).
Mus musculus [15] = assay: […] anticancer activity against B6D2F-1 mice bearing P388 leukemia measured by the Average tumor vol after day 10 at an intravenous dose of 3(mg/kg).; type: functional
Mus musculus [16] = assay: […] anticancer activity against B6D2F-1 mice bearing P388 leukemia measured by the average weight change(g) after day 7 at an intravenous dose of 10(mg/kg).; type: functional
Outline: (§3)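 Male B6D2F1 mice (8 weeks old, 20–25 g) were implanted iv on day 0 with P388/0 ascites cells (0.2 mL; ascites:saline 1.10), which grew in the liver. Drug was given iv via the tail vein, Q2Dx5, on days 1, 3, 5, 7 and 9. Groups had 4–5 mice. Day 1 value is mean body weight; later days are weight change.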

Mus musculus [17] = assay: […] anticancer activity against B6D2F-1 mice bearing P388 leukemia measured by the average body weight(g) after day 1 at an intravenous dose of 15(mg/kg).
HL-60 = assay: In vitro inhibition of human leukemic HL-60 cell growth in culture; type: functional, cell-based
Outline: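 HL-60 cells were seeded at 5×10^4 cells/mL in RPMI 1640 with 10% heat-inactivated FBS, penicillin and streptomycin, at 37 °C in 5% CO2. Cells were exposed for 72 h to six or seven drug concentrations, run in duplicate. Viability was read by XTT-tetrazolium microculture absorbance, and IC50 was derived from median-effect plot analysis.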

Mus musculus [18] = assay: […] anticancer activity against B6D2F-1 mice bearing Lewis Lung Carcinoma measured by the average weight change(g) after day 10 at an intraperitoneal dose of 6(mg/kg).; type: functional; outline: as §1
Mus musculus [19] = assay: […] anticancer activity against B6D2F-1 mice bearing P388 leukemia measured by the average weight change(g) after day 11 at an intravenous dose of 10(mg/kg).; type: functional; outline: as §3
Mus musculus [20] = assay: […] anticancer activity against B6D2F-1 mice bearing Sarcoma 180 measured by the average weight change(g) after day 7 at an intraperitoneal dose of 5(mg/kg).; type: functional; outline: as §2
Mus musculus [21] = assay: […] anticancer activity against B6D2F-1 mice bearing P388 leukemia measured by the average weight change(g) after day 11 at an intravenous dose of 15(mg/kg).; type: functional; outline: as §3
Mus musculus [22] = assay: […] anticancer activity against B6D2F-1 mice bearing Sarcoma 180 measured by the average weight change(g) after day 10 at an intraperitoneal dose of 5(mg/kg).; type: functional; outline: as §2
Mus musculus [23] = assay: […] anticancer activity against B6D2F-1 mice bearing P388 leukemia measured by the average weight change(g) after day 7 at an intravenous dose of 15(mg/kg).; type: functional; outline: as §3
Mus musculus [24] = assay: […] anticancer activity against B6D2F-1 mice bearing P388 leukemia measured by the Average tumor vol after day 14 at an intravenous dose of 3(mg/kg).; type: functional
Mus musculus [25] = assay: […] anticancer activity against B6D2F-1 mice bearing Lewis Lung Carcinoma measured by the average weight change(g) after day 14 at an intraperitoneal dose of 6(mg/kg).; type: functional; outline: as §1
Mus musculus [26] = assay: […] anticancer activity against B6D2F-1 mice bearing Sarcoma 180 measured by the average weight change(g) after day 7 at an intraperitoneal dose of 3(mg/kg).; type: functional; outline: as §2
Mus musculus [27] = assay: […] anticancer activity against B6D2F-1 mice bearing Lewis Lung Carcinoma measured by the average weight change(g) after day 7 at an intraperitoneal dose of 6(mg/kg).; type: functional; outline: as §1

CCOC(=O)Nc1cc(CO)cc(Nc2c3ccccc3nc3ccccc23)c1
Average tumor volume (Mus musculus [1]): 0.37 | Average tumor volume (Mus musculus [2]): 0.63 | Average weight change (Mus musculus [3]): -0.7 g | Average weight change (Mus musculus [4]): -0.8 g | Toxicity related death (Mus musculus [5]): 0 | Average weight change (Mus musculus [6]): -0.8 g | Average tumor volume (Mus musculus [7]): <0.01 | Average weight change (Mus musculus [8]): -0.1 g | Average weight change (Mus musculus [9]): -3.4 g | Average weight change (Mus musculus [10]): -1.3 g | Average weight change (Mus musculus [11]): -2.3 g | Average tumor volume (Mus musculus [12]): 1.24 | Average tumor volume (Mus musculus [13]): 0.22 | Average tumor volume (Mus musculus [14]): 0.8 | Average tumor volume (Mus musculus [15]): 1.21 | Average weight change (Mus musculus [16]): -0.2 g | Body weight (Mus musculus [17]): 23 g | IC50 (HL-60): 4.4 nM | Average weight change (Mus musculus [18]): -2.6 g | Average weight change (Mus musculus [19]): -0.1 g | Average weight change (Mus musculus [20]): -2.6 g | Average weight change (Mus musculus [21]): -3.7 g | Average weight change (Mus musculus [22]): 1 g | Average weight change (Mus musculus [23]): -1.6 g | Average tumor volume (Mus musculus [24]): 0.74 | Average weight change (Mus musculus [25]): -0.5 g | Average weight change (Mus musculus [26]): -2 g | Average weight change (Mus musculus [27]): -3 g
